Test results published in ChEMBL document CHEMBL3272285, “A potential amphetamine antagonist, adamantanamine derivative of fluphenazine” (J Med Chem, 1976).

Key:
Rattus norvegicus [1] = assay: Toxicity in Sprague-Dawley rat assessed as shock avoidance response at 70 mg/kg, sc on day 2 relative to d-amphetamine; assay type: organism-based; design: dose 70 mg/kg, route subcutaneous; settings: in vivo
Rattus norvegicus [2] = assay: Inhibition of d-amphetamine-induced increase spontaneous locomotor activity in Sprague-Dawley rat at 70 mg/kg, sc on day 1, drug administered prior to 2 mg/kg d-amphetamine challenge on 1,2,4 and 7th day relative to control; assay type: functional; design: scale not given: the % may be the effect or the level left
Procedure, shortened: (§1)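 After the initial drug injections, with a sesame oil vehicle group as control, rats got 2 mg/kg d-amphetamine in saline on days 1, 2, 4 and 7. Motor activity was recorded with an electronic motility meter for 30 min immediately after each amphetamine dose, at the same time of day. Counts are expressed as % of the vehicle control group.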

Rattus norvegicus [3] = assay: Inhibition of d-amphetamine-induced increase spontaneous locomotor activity in Sprague-Dawley rat at 70 mg/kg, sc on day 2, drug administered prior to 2 mg/kg d-amphetamine challenge on 1,2,4 and 7th day relative to control; assay type: functional; design: scale not given: the % may be the effect or the level left; procedure, shortened: as §1
Rattus norvegicus [4] = assay: Inhibition of d-amphetamine-induced increase spontaneous locomotor activity in Sprague-Dawley rat at 70 mg/kg, sc on day 4, drug administered prior to 2 mg/kg d-amphetamine challenge on 1,2,4 and 7th day relative to control; assay type: functional; design: scale not given: the % may be the effect or the level left; procedure, shortened: as §1
Rattus norvegicus [5] = assay: Inhibition of d-amphetamine-induced increase spontaneous locomotor activity in Sprague-Dawley rat at 70 mg/kg, sc on day 7, drug administered prior to 2 mg/kg d-amphetamine challenge on 1,2,4 and 7th day relative to control; assay type: functional; design: scale not given: the % may be the effect or the level left; procedure, shortened: as §1
Rattus norvegicus [6] = assay: Inhibition of d-amphetamine-induced increase shock avoidance response in Sprague-Dawley rat at 70 mg/kg, sc on day 1, drug administered prior to 2 mg/kg d-amphetamine challenge on 1,2,4 and 7th day relative to control; assay type: functional; design: scale not given: the % may be the effect or the level left
Procedure, shortened: (§2)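 Rats were pretreated sc with 0.1 mmol of the dihydrochloride 1, 2, 4 or 7 days before 2 mg/kg d-amphetamine sulfate, in groups of five. Each was placed in a shuttle box 30 min after amphetamine and ran one session. Light and tone came on a variable interval 60-s schedule, with shock 5 s later; a trial ended without response 30 s after shock onset. Avoidances over 50 trials were scored as % of an amphetamine-only control group.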

Rattus norvegicus [7] = assay: Inhibition of d-amphetamine-induced increase shock avoidance response in Sprague-Dawley rat at 70 mg/kg, sc on day 2, drug administered prior to 2 mg/kg d-amphetamine challenge on 1,2,4 and 7th day relative to control; assay type: functional; design: scale not given: the % may be the effect or the level left; procedure, shortened: as §2
Rattus norvegicus [8] = assay: Inhibition of d-amphetamine-induced increase shock avoidance response in Sprague-Dawley rat at 70 mg/kg, sc on day 4, drug administered prior to 2 mg/kg d-amphetamine challenge on 1,2,4 and 7th day relative to control; assay type: functional; design: scale not given: the % may be the effect or the level left; procedure, shortened: as §2
Rattus norvegicus [9] = assay: Inhibition of d-amphetamine-induced increase shock avoidance response in Sprague-Dawley rat at 70 mg/kg, sc on day 7, drug administered prior to 2 mg/kg d-amphetamine challenge on 1,2,4 and 7th day relative to control; assay type: functional; design: scale not given: the % may be the effect or the level left; procedure, shortened: as §2
Rattus norvegicus [10] = assay: Toxicity in Sprague-Dawley rat assessed as spontaneous locomotor activity at 70 mg/kg, sc on day 1 relative to control; assay type: organism-based; design: dose 70 mg/kg, route subcutaneous; settings: in vivo
Rattus norvegicus [11] = assay: Toxicity in Sprague-Dawley rat assessed as spontaneous locomotor activity at 70 mg/kg, sc on day 2 relative to control; assay type: organism-based; design: dose 70 mg/kg, route subcutaneous; settings: in vivo
Rattus norvegicus [12] = assay: Toxicity in Sprague-Dawley rat assessed as spontaneous locomotor activity at 70 mg/kg, sc on day 4 relative to control; assay type: organism-based; design: dose 70 mg/kg, route subcutaneous; settings: in vivo
Rattus norvegicus [13] = assay: Toxicity in Sprague-Dawley rat assessed as spontaneous locomotor activity at 70 mg/kg, sc on day 7 relative to control; assay type: organism-based; design: dose 70 mg/kg, route subcutaneous; settings: in vivo
Rattus norvegicus [14] = assay: Toxicity in Sprague-Dawley rat assessed as shock avoidance response at 70 mg/kg, sc on day 1 relative to d-amphetamine; assay type: organism-based; design: dose 70 mg/kg, route subcutaneous; settings: in vivo
Rattus norvegicus [15] = assay: Toxicity in Sprague-Dawley rat assessed as shock avoidance response at 70 mg/kg, sc on day 4 relative to d-amphetamine; assay type: organism-based; design: dose 70 mg/kg, route subcutaneous; settings: in vivo
Rattus norvegicus [16] = assay: Toxicity in Sprague-Dawley rat assessed as shock avoidance response at 70 mg/kg, sc on day 7 relative to d-amphetamine; assay type: organism-based; design: dose 70 mg/kg, route subcutaneous; settings: in vivo
Rattus norvegicus [17] = assay: Toxicity in Sprague-Dawley rat assessed as sedation effect at 70 mg/kg, sc for 2 days; assay type: organism-based; design: dose 70 mg/kg, route subcutaneous; settings: in vivo, 48 h

In the case of `Cl.O=C(NC12CC3CC(CC(C3)C1)C2)OCCN1CCN(CCCN2c3ccccc3Sc3ccc(C(F)(F)F)cc32)CC1`, the Activity (Rattus norvegicus [1]) is reported as 82.2%, the Activity (Rattus norvegicus [2]) is reported as 55.7% and the Activity (Rattus norvegicus [3]) is reported as 51.9%. For the same compound, the Activity (Rattus norvegicus [4]) was 71.2%, the Activity (Rattus norvegicus [5]) was 101.2% and the Activity (Rattus norvegicus [6]) was 16.7%. For the same compound, the Activity (Rattus norvegicus [7]) was 47%, the Activity (Rattus norvegicus [8]) was 61.8% and the Activity (Rattus norvegicus [9]) was 92.5%. It also gave an Activity (Rattus norvegicus [10]) of 52.8%, an Activity (Rattus norvegicus [11]) of 47.8% and an Activity (Rattus norvegicus [12]) of 29.6%. The Activity (Rattus norvegicus [13]) was 26.6%, the Activity (Rattus norvegicus [14]) was 71.5% and the Activity (Rattus norvegicus [15]) was 90.9%. For the same compound, the Activity (Rattus norvegicus [16]) was 72% and the Activity (Rattus norvegicus [17]) was “Toxic”.
